pEC50: −log10 of the molar value.
Tested on: Aorta
Assay: Vasodilatory activity in Wistar rat endothelium-denuded thoracic aortic ring assessed as inhibition of phenylephrine-induced contraction
Assay type: functional, tissue-based
Settings: not given
Method in brief: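 Endothelium removed from rat aorta; three helically cut strips per aorta. Once agonist contraction plateaued, cumulative vasodilator concentrations were added. EC50 (µM) given as mean ± SE, n = 3-15.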

SMILES	pEC50
O=[N+]([O-])OC[C@@H](CCc1ccccc1)O[N+](=O)[O-]	7.31
O=[N+]([O-])OC[C@@H](Cc1ccccc1)O[N+](=O)[O-]	7.20
O=[N+]([O-])OCCCCc1ccccc1	6.82
O=[N+]([O-])OC[C@H](Cc1ccccc1)O[N+](=O)[O-]	7.21
O=[N+]([O-])OCCCc1ccccc1	6.80
O=[N+]([O-])OC[C@H](CCc1ccccc1)O[N+](=O)[O-]	7.31
O=[N+]([O-])OCC(CO[N+](=O)[O-])O[N+](=O)[O-] [NITROGLYCERIN]	7.54

Tested on: Aorta
Assay: Vasodilatory activity in Wistar rat endothelium-denuded thoracic aortic ring assessed as inhibition of phenylephrine-induced contraction drug treated 30 mins after ALDH2 inhibitor chloral hydrate treatment
Assay type: functional, tissue-based
Settings: 0.5 h

SMILES	pEC50
O=[N+]([O-])OC[C@@H](CCc1ccccc1)O[N+](=O)[O-]	6.57
O=[N+]([O-])OC[C@@H](Cc1ccccc1)O[N+](=O)[O-]	5.92
O=[N+]([O-])OCCCCc1ccccc1	5.96
O=[N+]([O-])OC[C@H](Cc1ccccc1)O[N+](=O)[O-]	5.92
O=[N+]([O-])OCCCc1ccccc1	5.52
O=[N+]([O-])OC[C@H](CCc1ccccc1)O[N+](=O)[O-]	6.43
O=[N+]([O-])OCC(CO[N+](=O)[O-])O[N+](=O)[O-] [NITROGLYCERIN]	6.03

Tested on: Aorta
Assay: Vasodilatory activity in Wistar rat endothelium-denuded thoracic aortic ring assessed as inhibition of phenylephrine-induced contraction drug treated 30 mins after 1 uM soluble guanylate cyclase heme site inhibitor ODQ treatment
Assay type: functional, tissue-based
Settings: 0.5 h

SMILES	pEC50
O=[N+]([O-])OC[C@@H](CCc1ccccc1)O[N+](=O)[O-]	4.54
O=[N+]([O-])OC[C@@H](Cc1ccccc1)O[N+](=O)[O-]	< 4.00
O=[N+]([O-])OCCCCc1ccccc1	4.18
O=[N+]([O-])OC[C@H](Cc1ccccc1)O[N+](=O)[O-]	< 4.00
O=[N+]([O-])OCCCc1ccccc1	< 4.00
O=[N+]([O-])OC[C@H](CCc1ccccc1)O[N+](=O)[O-]	4.52
O=[N+]([O-])OCC(CO[N+](=O)[O-])O[N+](=O)[O-] [NITROGLYCERIN]	< 4.00

Tested on: Aorta
Assay: Vasodilatory activity in Wistar rat endothelium-denuded cross tolerant thoracic aortic ring assessed as inhibition of phenylephrine-induced contraction preincubated with 0.55 mM GTN for 1 hr followed by washing
Assay type: functional, tissue-based
Settings: not given
Method in brief: (§1)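 Endothelium-denuded helical rat aortic strips. After 1 h equilibration, strips were incubated in 0.55 mM GTN for 1 h, then washed extensively for 1 h. Cumulative concentration-response curves were then run on contracted strips. EC50 (µM, mean ± SE, n = 3-15) was compared with untreated strips.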

SMILES	pEC50
O=[N+]([O-])OC[C@@H](CCc1ccccc1)O[N+](=O)[O-]	5.80
O=[N+]([O-])OC[C@@H](Cc1ccccc1)O[N+](=O)[O-]	5.19
O=[N+]([O-])OCCCCc1ccccc1	5.35
O=[N+]([O-])OC[C@H](Cc1ccccc1)O[N+](=O)[O-]	5.21
O=[N+]([O-])OCCCc1ccccc1	4.70
O=[N+]([O-])OC[C@H](CCc1ccccc1)O[N+](=O)[O-]	5.62
O=[N+]([O-])OCC(CO[N+](=O)[O-])O[N+](=O)[O-] [NITROGLYCERIN]	5.36

Tested on: Aorta
Assay: Ratio of EC50 for vasodilatory activity in Wistar rat endothelium-denuded cross tolerant thoracic aortic ring preincubated with 0.55 mM GTN for 1 hr followed by washing to EC50 for vasodilatory activity in Wistar rat endothelium-denuded thoracic aortic ring
Assay type: functional
Settings: not given
Method in brief: as §1

SMILES	Ratio EC50
O=[N+]([O-])OC[C@@H](CCc1ccccc1)O[N+](=O)[O-]	33
O=[N+]([O-])OC[C@@H](Cc1ccccc1)O[N+](=O)[O-]	102
O=[N+]([O-])OCCCCc1ccccc1	30
O=[N+]([O-])OC[C@H](Cc1ccccc1)O[N+](=O)[O-]	100
O=[N+]([O-])OCCCc1ccccc1	125
O=[N+]([O-])OC[C@H](CCc1ccccc1)O[N+](=O)[O-]	49
O=[N+]([O-])OCC(CO[N+](=O)[O-])O[N+](=O)[O-] [NITROGLYCERIN]	152

Tested on: Aorta
Assay: Ratio of EC50 for vasodilatory activity in Wistar rat endothelium-denuded thoracic aortic ring in presence of benomyl to EC50 for vasodilatory activity in Wistar rat endothelium-denuded thoracic aortic ring
Assay type: functional
Settings: not given

SMILES	Ratio EC50
O=[N+]([O-])OC[C@@H](CCc1ccccc1)O[N+](=O)[O-]	2.4
O=[N+]([O-])OC[C@@H](Cc1ccccc1)O[N+](=O)[O-]	10
O=[N+]([O-])OCCCCc1ccccc1	3.4
O=[N+]([O-])OC[C@H](Cc1ccccc1)O[N+](=O)[O-]	9.8
O=[N+]([O-])OCCCc1ccccc1	9.4
O=[N+]([O-])OC[C@H](CCc1ccccc1)O[N+](=O)[O-]	3.3
O=[N+]([O-])OCC(CO[N+](=O)[O-])O[N+](=O)[O-] [NITROGLYCERIN]	14

Tested on: Aorta
Assay: Ratio of EC50 for vasodilatory activity in Wistar rat endothelium-denuded thoracic aortic ring in presence of chloral hydrate to EC50 for vasodilatory activity in Wistar rat endothelium-denuded thoracic aortic ring
Assay type: functional
Settings: not given

SMILES	Ratio EC50
O=[N+]([O-])OC[C@@H](CCc1ccccc1)O[N+](=O)[O-]	5.5
O=[N+]([O-])OC[C@@H](Cc1ccccc1)O[N+](=O)[O-]	19
O=[N+]([O-])OCCCCc1ccccc1	7.3
O=[N+]([O-])OC[C@H](Cc1ccccc1)O[N+](=O)[O-]	20
O=[N+]([O-])OCCCc1ccccc1	19
O=[N+]([O-])OC[C@H](CCc1ccccc1)O[N+](=O)[O-]	7.6
O=[N+]([O-])OCC(CO[N+](=O)[O-])O[N+](=O)[O-] [NITROGLYCERIN]	32

Tested on: Aorta
Assay: Vasodilatory activity in Wistar rat endothelium-denuded thoracic aortic ring assessed as inhibition of phenylephrine-induced contraction drug treated 30 mins after ALDH2 inhibitor benomyl treatment
Assay type: functional, tissue-based
Settings: 0.5 h

SMILES	pEC50
O=[N+]([O-])OC[C@@H](CCc1ccccc1)O[N+](=O)[O-]	6.92
O=[N+]([O-])OC[C@@H](Cc1ccccc1)O[N+](=O)[O-]	6.20
O=[N+]([O-])OCCCCc1ccccc1	6.29
O=[N+]([O-])OC[C@H](Cc1ccccc1)O[N+](=O)[O-]	6.22
O=[N+]([O-])OCCCc1ccccc1	5.82
O=[N+]([O-])OC[C@H](CCc1ccccc1)O[N+](=O)[O-]	6.80
O=[N+]([O-])OCC(CO[N+](=O)[O-])O[N+](=O)[O-] [NITROGLYCERIN]	6.38
